# Data: ChEMBL document CHEMBL4049439, “Synthesis and Characterization of Tetrahydropyran-Based Bacterial Topoisomerase Inhibitors with Antibacterial Activity against Gram-Negative Bacteria” (J Med Chem, 2017)
# Tests used:
# [1] = Inhibition of wild-type Acinetobacter baumannii DNA gyrase supercoiling activity using relaxed pBR322 DNA as substrate by ethidium bromide based agarose gel electrophoresis
# Streptococcus pyogenes = experiment: Antibacterial activity against Streptococcus pyogenes by CLSI broth microdilution method; assay type: functional
# Staphylococcus aureus [2] = experiment: Antibacterial activity against Staphylococcus aureus ATCC 29213 by CLSI broth microdilution method; assay type: functional
# [3] = Volume of distribution at steady state in Wistar rat at 10 mg/kg, iv by LC-MS/MS analysis; assay type: ADME, organism-based; settings: in vivo, read-out: Vdss
# How it was run: (§1)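 Rats received a single intravenous dose of 10 or 1 mg/kg depending on the compound. Clearance, unbound clearance, Vdss, terminal half-life and dose-normalized AUC were derived from plasma exposure, with unbound fraction (fu) reported for this species.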
# [4] = Fraction unbound in Dunkin-Hartley guinea pig plasma administered as iv at 3 mg/kg for first 20 mins of infusion followed by 10 mg/kg for second 20 mins of infusion followed by 30 mg/kg for third 20 mins of infusion by rapid equilibrium dialysis; assay type: ADME, organism-based, Cavia porcellus
# Enterococcus faecalis = experiment: Antibacterial activity against Enterococcus faecalis by CLSI broth microdilution method; assay type: functional
# Pseudomonas aeruginosa [5] = experiment: Antibacterial activity against fluoroquinolone/carbapenem-resistant Pseudomonas aeruginosa by CLSI broth microdilution method; assay type: functional
# Acinetobacter baumannii = experiment: Antibacterial activity against multi-drug resistant Acinetobacter baumannii by CLSI broth microdilution method; assay type: functional
# Cavia porcellus [6] = experiment: (§2) Cardiotoxicity in Dunkin-Hartley guinea pig assessed as free plasma concentration causing effect on PR interval administered as iv at 3 mg/kg for first 20 mins of infusion followed by 10 mg/kg for second 20 mins of infusion followed by 30 mg/kg for third 20 mins of infusion by LC-MS/MS analysis; assay type: toxicity, organism-based; settings: in vivo
# How it was run: (§3)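 Anesthetized guinea pigs received 3, 10 and 30 mg/kg iv over three consecutive 20 min periods. MAP, HR and ECG intervals (PR, QRS, RR, QT) recorded continuously. Blood drawn at the end of each period for drug levels. Value is the lowest plasma concentration differing from vehicle-treated animals. Free level uses unbound fraction from rapid equilibrium dialysis of guinea pig plasma.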
# [7] = molecular target: Voltage-gated inwardly rectifying potassium channel KCNH2 (Homo sapiens, UniProt Q12809); experiment: (§4) Inhibition of human ERG assessed as reduction of K+ current
# Sequence of Voltage-gated inwardly rectifying potassium channel KCNH2 (Q12809 whole entry): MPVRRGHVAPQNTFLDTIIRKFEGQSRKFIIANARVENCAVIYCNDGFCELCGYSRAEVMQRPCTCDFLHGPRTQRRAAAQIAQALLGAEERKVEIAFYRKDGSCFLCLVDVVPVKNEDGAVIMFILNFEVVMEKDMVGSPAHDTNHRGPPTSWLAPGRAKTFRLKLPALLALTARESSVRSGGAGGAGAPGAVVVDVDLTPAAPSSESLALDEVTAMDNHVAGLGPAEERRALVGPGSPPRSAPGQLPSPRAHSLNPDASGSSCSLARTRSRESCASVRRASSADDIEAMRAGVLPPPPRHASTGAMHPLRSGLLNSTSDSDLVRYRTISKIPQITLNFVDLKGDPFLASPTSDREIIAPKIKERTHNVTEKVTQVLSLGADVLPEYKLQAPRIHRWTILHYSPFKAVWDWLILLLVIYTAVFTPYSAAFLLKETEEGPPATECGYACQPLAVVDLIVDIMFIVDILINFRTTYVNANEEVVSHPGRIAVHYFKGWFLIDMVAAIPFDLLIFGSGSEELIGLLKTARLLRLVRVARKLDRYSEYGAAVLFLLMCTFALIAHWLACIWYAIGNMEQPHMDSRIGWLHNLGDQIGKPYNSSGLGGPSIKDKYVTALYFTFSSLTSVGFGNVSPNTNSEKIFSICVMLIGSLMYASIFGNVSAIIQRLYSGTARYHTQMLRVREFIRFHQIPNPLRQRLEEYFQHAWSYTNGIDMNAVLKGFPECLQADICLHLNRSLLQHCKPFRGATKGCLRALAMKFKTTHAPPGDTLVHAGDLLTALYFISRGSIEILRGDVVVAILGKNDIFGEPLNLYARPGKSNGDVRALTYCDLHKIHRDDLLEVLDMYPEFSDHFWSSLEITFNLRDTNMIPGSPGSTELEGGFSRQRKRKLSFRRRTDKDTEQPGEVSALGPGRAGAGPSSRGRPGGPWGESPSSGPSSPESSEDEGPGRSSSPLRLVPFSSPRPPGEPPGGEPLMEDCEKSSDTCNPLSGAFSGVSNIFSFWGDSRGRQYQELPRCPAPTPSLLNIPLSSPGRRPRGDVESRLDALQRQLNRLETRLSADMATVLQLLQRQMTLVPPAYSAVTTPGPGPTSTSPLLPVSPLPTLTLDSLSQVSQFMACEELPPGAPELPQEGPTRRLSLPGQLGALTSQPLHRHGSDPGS
# hERG (KCNH2) [8] = molecular target: T1, hERG (KCNH2) (Homo sapiens, UniProt Q12809); experiment: as §4; settings: human
# T1 sequence (Q12809 whole entry): as above
# Streptococcus pneumoniae = experiment: Antibacterial activity against Streptococcus pneumoniae by CLSI broth microdilution method; assay type: functional
# Cavia porcellus [9] = experiment: Cardiotoxicity in Dunkin-Hartley guinea pig assessed as free plasma concentration causing effect on QRS interval administered as iv at 3 mg/kg for first 20 mins of infusion followed by 10 mg/kg for second 20 mins of infusion followed by 30 mg/kg for third 20 mins of infusion by LC-MS/MS analysis; assay type: toxicity, organism-based; settings: in vivo; how it was run: as §3
# [10] = Clearance in Wistar rat at 10 mg/kg, iv by LC-MS/MS analysis; assay type: ADME, organism-based; settings: in vivo
# How it was run: (§5)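 Rats dosed iv at 10 mg/kg or 1 mg/kg. Dose-normalized AUC (μg·h/(mL·dose)) and its unbound counterpart derived via fraction unbound. Clearance, unbound clearance, Vdss and half-life also derived.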
# Escherichia coli [11] = experiment: Antibacterial activity against Escherichia coli by CLSI broth microdilution method; assay type: functional
# Staphylococcus aureus [12] = experiment: Antibacterial activity against Staphylococcus aureus by CLSI broth microdilution method; assay type: functional
# [13] = Volume of distribution at steady state in dog at 1 mg/kg, iv by LC-MS/MS analysis; assay type: ADME, organism-based, Canis lupus familiaris; settings: in vivo, read-out: Vdss
# How it was run: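 Dogs received a single intravenous dose of 1 mg/kg. Clearance, Vdss, terminal half-life and dose-normalized AUC were calculated from plasma concentration data.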
# Enterococcus faecium = experiment: Antibacterial activity against multi-drug resistant Enterococcus faecium by CLSI broth microdilution method; assay type: functional
# [14] = Inhibition of wild-type Acinetobacter baumannii DNA topoisomerase-4 mediated supercoiled pBR322 DNA relaxation by ethidium bromide based agarose gel electrophoresis
# [15] = Inhibition of wild-type Escherichia coli DNA topoisomerase-4 mediated supercoiled pBR322 DNA relaxation by ethidium bromide based agarose gel electrophoresis
# [16] = Inhibition of wild-type Pseudomonas aeruginosa DNA topoisomerase-4 mediated supercoiled pBR322 DNA relaxation by ethidium bromide based agarose gel electrophoresis
# [17] = Fraction unbound in Wistar rat plasma at 10 mg/kg, iv by rapid equilibrium dialysis; assay type: ADME, organism-based; how it was run: as §5
# Rattus norvegicus [18] = experiment: Unbound clearance in Wistar rat at 10 mg/kg, iv by LC-MS/MS analysis; assay type: ADME, organism-based; settings: in vivo; how it was run: as §1
# Escherichia coli [19] = experiment: Antibacterial activity against wild-type Escherichia coli ATCC 25922 by CLSI broth microdilution method; assay type: functional
# [20] = Cardiotoxicity against human induced pluripotent stem cell-derived cardiomyocytes assessed as total drug concentration causing effect on spontaneous rhythm after 5 to 60 mins by Fluo-4 dye based fluorescence assay; assay type: toxicity; settings: cardiac muscle cell
# How it was run: (§6)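 Spontaneous beating rhythm of human iPSC-derived cardiomyocytes monitored. Reported value is the lowest active concentration, free or total. Free/total conversion corrected for 20% serum in the test solution.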
# [21] = Half-life in dog at 1 mg/kg, iv by LC-MS/MS analysis; assay type: ADME, organism-based, Canis lupus familiaris; settings: in vivo
# How it was run: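 Dogs given 1 mg/kg iv. Clearance (mL/min/kg) and half-life (h) derived from plasma profiles.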
# [22] = Lipophilicity, log D of the compound at pH 7.4; assay type: physicochemical; settings: buffer
# Cavia porcellus [23] = experiment: as §2, with “mean arterial pressure” for “PR interval”; assay type: toxicity, organism-based; settings: in vivo; how it was run: as §3
# Cavia porcellus [24] = experiment: Cardiotoxicity in Dunkin-Hartley guinea pig assessed as free plasma concentration causing effect on heart rate administered as iv at 3 mg/kg for first 20 mins of infusion followed by 10 mg/kg for second 20 mins of infusion followed by 30 mg/kg for third 20 mins of infusion by LC-MS/MS analysis; assay type: toxicity, organism-based; settings: in vivo; how it was run: as §3
# [25] = Cardiotoxicity against human induced pluripotent stem cell-derived cardiomyocytes assessed as free drug concentration causing inhibition of spontaneous rhythm after 5 to 60 mins by Fluo-4 dye based fluorescence assay; assay type: toxicity; settings: cardiac muscle cell; how it was run: as §6
# Rattus norvegicus [26] = experiment: Dose normalized AUC in Wistar rat at 10 mg/kg, iv by LC-MS/MS analysis; assay type: ADME, organism-based; settings: in vivo; how it was run: as §5
# hERG (KCNH2) [27] = molecular target: T1, hERG (KCNH2); experiment: Inhibition of human ERG assessed as reduction of K+ current at 30 uM
# How it was run: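 hERG K+ channel current reduction measured at 30 μM compound concentration.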
# Canis familiaris = experiment: Dose normalized AUC in dog at 1 mg/kg, iv by LC-MS/MS analysis; assay type: ADME, organism-based, Canis lupus familiaris; settings: in vivo
# [28] = Inhibition of wild-type Pseudomonas aeruginosa DNA gyrase supercoiling activity using relaxed pBR322 DNA as substrate by ethidium bromide based agarose gel electrophoresis
# Citrobacter freundii = experiment: Antibacterial activity against Citrobacter freundii by CLSI broth microdilution method; assay type: functional
# [29] = Inhibition of wild-type Escherichia coli DNA gyrase supercoiling activity using relaxed pBR322 DNA as substrate by ethidium bromide based agarose gel electrophoresis
# Enterobacter cloacae = experiment: Antibacterial activity against fluoroquinolone/carbapenem-resistant Enterobacter cloacae by CLSI broth microdilution method; assay type: functional
# Pseudomonas aeruginosa [30] = experiment: Antibacterial activity against Pseudomonas aeruginosa ATCC 27853 by CLSI broth microdilution method; assay type: functional
Structure (SMILES),IC50 [1],MIC (Streptococcus pyogenes),MIC (Staphylococcus aureus [2]),Vd [3],fraction unbound at 20 min [4],MIC (Enterococcus faecalis),MIC (Pseudomonas aeruginosa [5]),MIC (Acinetobacter baumannii),Cp(f) (Cavia porcellus [6]),IC50 [7],IC20 (hERG (KCNH2) [8]),MIC (Streptococcus pneumoniae),Cp(f) (Cavia porcellus [9]),clearance [10],MIC (Escherichia coli [11]),MIC (Staphylococcus aureus [12]),Vd [13],MIC (Enterococcus faecium),IC50 [14],IC50 [15],also measured
COc1ccc2ncc(F)c(C[C@H](N)[C@@H]3CC[C@@H](NCc4ccc5c(n4)NC(=O)CO5)CO3)c2n1,125 nM,≤ 0.03 µg/mL,0.03 µg/mL,25 L/kg,0.33,0.25 µg/mL,1 to 2 µg/mL,0.125 to 4 µg/mL,1800 nM,5000 nM,1200 nM,0.125 to 2 µg/mL,1800 nM,86 mL/min/kg,0.125 to 0.5 µg/mL,0.125 to 0.5 µg/mL,61 L/kg,0.063 to 0.5 µg/mL,125 nM,30 nM,IC50 [16]: 30 nM; fraction unbound [17]: 0.15; CL free (Rattus norvegicus [18]): 573 mL/min/kg; MIC (Escherichia coli [19]): 0.125 µg/mL; Drug uptake [20]: 0.5 µM; half-life [21]: 2.9 h; logD [22]: 0.9; Cp(f) (Cavia porcellus [23]): 1800 nM; Cp(f) (Cavia porcellus [24]): 530 nM; Drug uptake(free) [25]: 0.28 µM; AUC/dose (Rattus norvegicus [26]): 194 µg·h/mL; inhibition at 30 µM (hERG (KCNH2) [27]): 86%; AUC/dose (Canis familiaris): 34 µg·h/mL; IC50 [28]: 30 nM; MIC (Citrobacter freundii): 0.25 µg/mL; IC50 [29]: 125 nM; MIC (Enterobacter cloacae): 0.25 to 4 µg/mL; MIC (Pseudomonas aeruginosa [30]): 1 µg/mL
COc1ccc2ccc(=O)n(C[C@H](N)[C@@H]3CC[C@@H](NCc4ccc5c(n4)NC(=O)CO5)CO3)c2n1,125 nM,≤ 0.03 µg/mL,0.25 µg/mL,21 L/kg,0.54,1 µg/mL,1 to 2 µg/mL,1 to 16 µg/mL,2700 nM,52000 nM,13000 nM,0.25 to 8 µg/mL,2700 nM,110 mL/min/kg,0.5 to 2 µg/mL,0.25 to 2 µg/mL,2.5 L/kg,1 to 16 µg/mL,125 nM,30 nM,IC50 [16]: 30 nM; fraction unbound [17]: 0.236; CL free (Rattus norvegicus [18]): 144 mL/min/kg; MIC (Escherichia coli [19]): 0.25 µg/mL; Drug uptake [20]: 0.31 to 0.93 µM; half-life [21]: 1.3 h; logD [22]: 0.3; Cp(f) (Cavia porcellus [23]): 28000 nM; Cp(f) (Cavia porcellus [24]): 11000 nM; Drug uptake(free) [25]: 0.27 to 0.81 µM; AUC/dose (Rattus norvegicus [26]): 145 µg·h/mL; inhibition at 30 µM (hERG (KCNH2) [27]): 37%; AUC/dose (Canis familiaris): 0.376 µg·h/mL; IC50 [28]: 125 nM; MIC (Citrobacter freundii): 1 µg/mL; IC50 [29]: 125 nM; MIC (Enterobacter cloacae): 2 to 16 µg/mL; MIC (Pseudomonas aeruginosa [30]): 1 µg/mL
